Screening results as filed in PubChem BioAssay.
TRPC4 agonist: activators of mouse TRPC4 channel, primary screen, Fluo4 calcium, HEK293 TRPC4beta/mu-opioid cells | Short transient receptor potential channel 4 (Mus musculus), Q9QUQ5 | actives 0.49% (n = 310,000) | Fluo4 calcium fluorescence; hits give high values | AID 2237, 2010 | B-score at 10 µM;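 active = B-score above 5 SD of library B-scores, and initial fluorescence ratio not above library mean plus 5 SD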;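 also: positive B-score marks a calcium rise read as TRPC4 activation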
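Assay system: HEK293 stable line with TRPC4beta plus mu-opioid receptor; schedule: 45 min room-temperature Fluo4 loading, 110 s read; technique: kinetic Fluo4 calcium fluorescence; evaluation: integrated baseline-normalised fluorescence ratio, converted to per-well B score; controls: buffer (low) and maximal DAMGO (high)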
TRPC4 inh: inhibitors of mouse TRPC4 channel, primary screen, Fluo4 calcium, HEK293 TRPC4beta/mu-opioid cells; Short transient receptor potential channel 4 (Mus musculus), Q9QUQ5; DAMGO-evoked Fluo4 calcium flux; hits give low values; B-score at 10 µM; actives 0.39% (n = 300,000);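 active = B-score over 3 SD under the library average, no early fluorescence shift, positive overall ratio signal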
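Material: HEK293 cells with stable TRPC4beta plus mu-opioid receptor expression; probe or stimulus: DAMGO in two steps, submaximal then maximal; technique: Fluo4 calcium fluorescence by kinetic imaging, 5 s 1 Hz baseline; measure: integrated fluorescence ratio relative to baseline, converted to per-well B score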
TRPC6 inh: mouse TRPC6 channel inhibitors, primary screen, cell-based, HEK293, membrane potential dye. actives 1.1% (n = 310,000). ACh-evoked depolarization; hits give low values. B-score at 10 µM;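 active = B-score under library mean minus 3 SD, initial fluorescence not abnormally high, positive integrated signal ratio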;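 also: B-score derived from integrated fluorescence ratio over the kinetic read; more negative B-score means stronger inhibition of depolarization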
Target sequence (Q61143 whole entry, looked up): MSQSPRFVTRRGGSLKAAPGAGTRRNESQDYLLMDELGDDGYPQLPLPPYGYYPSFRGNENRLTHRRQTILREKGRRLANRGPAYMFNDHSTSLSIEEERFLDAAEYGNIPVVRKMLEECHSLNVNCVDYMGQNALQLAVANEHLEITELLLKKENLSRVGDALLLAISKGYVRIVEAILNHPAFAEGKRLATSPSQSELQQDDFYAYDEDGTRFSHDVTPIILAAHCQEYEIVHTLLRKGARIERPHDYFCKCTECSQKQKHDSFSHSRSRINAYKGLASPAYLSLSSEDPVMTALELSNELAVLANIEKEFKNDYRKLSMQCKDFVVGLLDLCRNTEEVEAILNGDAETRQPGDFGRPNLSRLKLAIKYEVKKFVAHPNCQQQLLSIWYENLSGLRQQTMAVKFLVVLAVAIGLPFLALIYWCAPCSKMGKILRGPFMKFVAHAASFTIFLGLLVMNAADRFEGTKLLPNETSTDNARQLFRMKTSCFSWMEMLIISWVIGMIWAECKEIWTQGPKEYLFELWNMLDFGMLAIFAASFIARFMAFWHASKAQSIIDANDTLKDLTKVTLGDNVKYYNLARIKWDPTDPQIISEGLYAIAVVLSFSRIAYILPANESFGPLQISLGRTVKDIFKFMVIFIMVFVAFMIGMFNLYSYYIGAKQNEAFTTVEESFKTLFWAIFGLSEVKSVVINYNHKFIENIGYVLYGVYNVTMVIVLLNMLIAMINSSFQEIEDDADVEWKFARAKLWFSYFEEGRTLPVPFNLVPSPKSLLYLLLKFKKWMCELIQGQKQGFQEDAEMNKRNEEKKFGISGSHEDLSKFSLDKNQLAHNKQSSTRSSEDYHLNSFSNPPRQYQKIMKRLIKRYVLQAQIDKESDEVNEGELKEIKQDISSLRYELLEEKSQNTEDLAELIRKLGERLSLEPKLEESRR
TRPC6 act: mouse TRPC6 channel activators, primary screen, cell-based, HEK293, membrane potential dye | Short transient receptor potential channel 6 (Mus musculus), Q61143 | HEK293-TRPC6 membrane potential dye fluorescence; hits give high values | B-score at 10 µM | actives 0.13% (n = 310,000) | AID 2550, 2010;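 active = B-score of the integrated fluorescence ratio above library mean plus 3 SD, and starting fluorescence ratio within library mean plus 5 SD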;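 also: higher score means more depolarization so channel activation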
TRPC4 PAM: positive allosteric modulators of TRPC4, primary screen, cell-based, mouse TRPC4beta, HEK293 mu-opioid, Fluo-4 calcium | Short transient receptor potential channel 4 (Mus musculus), Q9QUQ5 | DAMGO EC20, Fluo-4 Ca2+ flux; hits give high values | B-score at 10 µM | actives 0.42% (n = 310,000);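 active = B-score of calcium response area above 5 SD of library B-scores, with initial fluorescence ratio within 5 SD of library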;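 also: B-score of integrated fluorescence ratio over time as area under calcium response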
Starred values were filed as active, the others as inactive; i = inactive. An excerpt weighted towards active compounds, which were near 2.3% of everything screened.

SMILES | TRPC4 agonist | TRPC4 inh | TRPC6 inh | TRPC6 act | TRPC4 PAM
CN(C)CCn1cnc2ccccc21 | i | i | i | i | 15*
Cc1ccc(-c2cc(-c3ccc(C)cc3)[n+](-c3ccc(C(=O)[O-])cc3)c(-c3ccc(C)cc3)c2)cc1 | 60* | i | i | i | i
O=C(CCCc1ccccc1)NCCc1cnc[nH]1 | 143* | i | i | i | i
CCNc1cc(N2CCN(C)CC2)ccc1[N+](=O)[O-] | i | i | i | i | i
COc1cccc(/C=C2\N=C(c3cncc(Br)c3)OC2=O)c1 | i | i | i | i | i
CN(C)C(=O)Oc1ccc2oc(=O)cc(-c3cc4ccccc4o3)c2c1 | i | i | i | i | i
CN1CCN(c2ccc([N+](=O)[O-])c(N)c2)CC1 | i | i | i | i | 10*
CCn1cc(CN2CCCC(C(=O)c3cccc(OC)c3)C2)c(C)n1 (centres undefined) | 53* | i | i | i | i
C/C(=N\NP(=S)(c1ccccc1)c1ccccc1)c1ccc(O)cc1O | i | i | i | i | i
COc1cc(C)c(CNCCc2c[nH]c3ccccc23)cc1C | 144* | i | i | i | i
O=C(O)C(O)(c1ccccc1)C1CCCC1 (centres undefined) | i | i | i | i | i
COc1ccc(CCNCc2ccc(SC)cc2)cc1 | 101* | i | i | i | i
NCCc1c[nH]c2ccc(F)cc12 | i | i | i | i | i
CN1C2CCC1C(COC(=O)c1ccccc1)C(O)C2 (centres undefined) | i | i | i | i | i
C=CCOC(=O)C1=C(C)OC(N)=C(C#N)[C@@]12C(=O)N(CC(N)=O)c1ccccc12 | i | i | i | i | 22*
CN1CCc2nc(N)c(C#N)c(-c3ccccc3)c2C1 | i | i | i | i | i
C=CCN1CC[C@]23c4c5ccc(O)c4O[C@H]2/C(=N/NC(=O)c2ccccc2)CC[C@@]3(O)[C@H]1C5 | 49* | i | i | i | i
C[N+]1(C)[C@@H]2CC[C@H]1CC(OC(=O)C(CO)c1ccccc1)C2 (some centres undefined) | i | i | -7.1* | i | i
Cc1cc(OC(=O)N(C)C)nc(SCc2c(Cl)cccc2Cl)n1 | i | i | i | i | 11*
O=C(Nc1ccccc1)c1cc([N+](=O)[O-])ccc1N1CCNCC1 | i | i | i | i | i
O=C1NC(=O)N(c2cccc(Br)c2)C(=O)/C1=C/c1ccsc1 | i | i | i | i | i
O=P(O)(O)Oc1ccccc1P(=O)(c1ccccc1)c1ccccc1 | i | i | i | i | i
OCCN(CC#CC(O)(c1ccccc1)C1CCCC1)CCO (centres undefined) | i | i | i | i | i
CCCCCn1c(=O)c(C(=O)Nc2ncccc2C)c(O)c2ccccc21 | i | i | i | i | i
COc1ccc(CNCCc2ccc3c(c2)OCO3)cc1Br | 107* | i | i | i | i
SMILES | TRPC4 agonist | TRPC4 inh | TRPC6 inh | TRPC6 act | TRPC4 PAM
CN1CCc2nc(SCc3cccc(Br)c3)c(C#N)cc2C1 | i | i | i | i | i
COc1cccc(CNCCc2ccc(F)cc2)c1 | i | i | i | i | i
N=c1n(CCO)c2ccccc2n1Cc1ccccc1 | i | -7* | i | i | i
COc1ccc(Br)cc1CNCCc1ccc2c(c1)OCO2 | i | i | i | i | i
COc1ccc(CNCCc2c[nH]c3ccccc23)c(OC)c1C | 182* | i | i | i | i
CCCCc1cc(=O)oc2cc(OCC(=O)N3C[C@H]4C[C@@H](C3)c3cccc(=O)n3C4)c(Cl)cc12 | i | i | i | i | i
